For assay [1], the target named is T1, Adenosine receptor A1 (Rattus norvegicus, UniProt P25099).
T1 sequence (P25099 whole entry): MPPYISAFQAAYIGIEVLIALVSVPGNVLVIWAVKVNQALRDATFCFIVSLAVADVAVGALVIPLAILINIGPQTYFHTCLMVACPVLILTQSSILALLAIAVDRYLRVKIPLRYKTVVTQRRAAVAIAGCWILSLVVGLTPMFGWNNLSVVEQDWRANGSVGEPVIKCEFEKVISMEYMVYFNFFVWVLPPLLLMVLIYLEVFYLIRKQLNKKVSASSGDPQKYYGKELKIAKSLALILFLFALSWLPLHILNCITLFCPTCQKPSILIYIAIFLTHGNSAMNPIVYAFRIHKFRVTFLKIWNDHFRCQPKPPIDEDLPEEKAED
Kind of assay: Displacement of [3H]DPCPX from adenosine A1 receptor in rat cerebral cortex. The procedure, abridged: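 Rat brain membranes (cerebral cortex for A1, striatum for A2A) homogenized in 10 mM EDTA/10 mM Na-HEPES pH 7.4 with protease inhibitors, washed, stored at -80 °C. 40-70 µg protein incubated in triplicate with radioligand plus seven competitor concentrations in HEPES/EDTA buffer with 2 units/mL adenosine deaminase, 2.5 h, 21 °C. A1: [3H]DPCPX 2 nM, nonspecific with 10 µM NECA; A2A: [3H]ZM241385 0.5-1.2 nM, nonspecific with 10 µM XAC. GF/C filtration; single-site fit, Cheng-Prusoff Ki.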

Assay [2] concerns the target T2, Adenosine receptor A1 (Homo sapiens, UniProt P30542).
T2 sequence (P30542 whole entry): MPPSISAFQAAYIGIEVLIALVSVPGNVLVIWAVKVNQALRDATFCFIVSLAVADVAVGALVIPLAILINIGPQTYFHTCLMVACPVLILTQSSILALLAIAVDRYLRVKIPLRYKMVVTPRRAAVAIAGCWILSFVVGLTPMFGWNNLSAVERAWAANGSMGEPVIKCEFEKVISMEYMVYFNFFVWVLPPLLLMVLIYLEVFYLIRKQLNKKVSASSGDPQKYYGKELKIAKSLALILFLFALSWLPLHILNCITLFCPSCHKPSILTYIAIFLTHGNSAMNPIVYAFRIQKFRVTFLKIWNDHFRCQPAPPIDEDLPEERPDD
Kind of assay: Displacement of [125I]ABA from human adenosine A1 receptor. In general terms: In a radioligand displacement assay an active substance lowers the binding of a labelled ligand.

A further assay concerns the target T3, Adenosine receptor A3 (Homo sapiens, UniProt P0DMS8).
T3 sequence (P0DMS8 whole entry): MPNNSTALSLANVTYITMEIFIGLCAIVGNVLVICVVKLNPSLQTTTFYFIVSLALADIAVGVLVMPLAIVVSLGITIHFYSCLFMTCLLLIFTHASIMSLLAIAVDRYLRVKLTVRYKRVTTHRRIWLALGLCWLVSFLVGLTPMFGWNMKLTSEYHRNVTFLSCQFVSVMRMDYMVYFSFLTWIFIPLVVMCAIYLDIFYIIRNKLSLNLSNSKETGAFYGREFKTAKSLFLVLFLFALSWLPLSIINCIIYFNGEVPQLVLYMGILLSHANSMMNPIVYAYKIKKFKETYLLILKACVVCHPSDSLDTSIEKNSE
Kind of assay: Displacement of [125I]ABA from human adenosine A3 receptor.

Broadly, the Ki is the dissociation constant of the complex between target and ligand, obtained from inhibition or displacement. Read a high Ki as a looser hold on the target.

On to `CCCn1c2nc(C34CCC(O)(CC3)CC4)nc-2c2n(c1=O)C[C@H](CC)N2` [(S)-8-ethyl-2-(4-hydroxybicyclo[2.2.2]octan-1-yl)-4-propyl-7,8-dihydro-1H-imidazo[1,2-g]purin-5(4H)-one], for which the Ki at Adenosine receptor A1 [1] was above 100 nM.
As for `CCCn1c2nc(C34CCC(O)(CC3)CC4)nc-2c2n(c1=O)C[C@@H](C(C)C)N2` [(R)-2-(4-hydroxybicyclo[2.2.2]octan-1-yl)-8-isopropyl-4-propyl-7,8-dihydro-1H-imidazo[1,2-g]purin-5(4H)-one], the Ki on Adenosine receptor A1 [2] is 35 nM; on Adenosine receptor A3, above 10000 nM.
At Adenosine receptor A1 [1], `CCCn1c2nc(C34CCC(O)(CC3)CC4)nc-2c2n(c1=O)CC[C@@H](C)N2` [(R)-2-(4-hydroxybicyclo[2.2.2]octan-1-yl)-9-methyl-4-propyl-8,9-dihydropyrimido[1,2-g]purin-5(1H,4H,7H)-one] showed a Ki above 250 nM.
Still for that read-out and setting: under `CCCn1c2nc(C34CCC(O)(CC3)CC4)nc-2c2n(c1=O)CC[C@@H](CC)N2` [(R)-9-ethyl-2-(4-hydroxybicyclo[2.2.2]octan-1-yl)-4-propyl-8,9-dihydropyrimido[1,2-g]purin-5(1H,4H,7H)-one] stands above 250 nM.
At Adenosine receptor A3, `CCCn1c2nc(C34CCC(O)(CC3)CC4)nc-2c2n(c1=O)C[C@@H](CC)N2` [(R)-8-ethyl-2-(4-hydroxybicyclo[2.2.2]octan-1-yl)-4-propyl-7,8-dihydro-1H-imidazo[1,2-g]purin-5(4H)-one] showed a Ki above 10000 nM.
On the same count and under the same terms, the same measure for `CCCn1c2nc(C34CCC(CCC(=O)O)(CC3)CC4)nc-2c2n(c1=O)C[C@@H](C(C)C)N2` [(R)-3-(4-(8-isopropyl-5-oxo-4-propyl-4,5,7,8-tetrahydro-1H-imidazo[1,2-g]purin-2-yl)bicyclo[2.2.2]octan-1-yl)propanoic acid]: above 10000 nM.

The record behind these values is BindingDB's records for doi:10.1021/jm060539t (Biogen Idec, 2006).
